Results: ChEMBL document CHEMBL1781927, “Highly selective c-Jun N-terminal kinase (JNK) 3 inhibitors with in vitro CNS-like pharmacokinetic properties II. Central core replacement” (Bioorg Med Chem Lett, 2011)
Values after ≈ are worked out from the molar mass of the structure shown.

Key:
[1] = target: Mitogen-activated protein kinase 10 (Homo sapiens, UniProt P53779); experiment: Inhibition of JNK3 by TR-FRET assay
Outline: (§1)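 IC50s were determined at a single fixed ATP concentration, and each value is the mean of at least three independent experiments.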

[2] = target: Mitogen-activated protein kinase 9 (Homo sapiens, UniProt P45984); experiment: Inhibition of JNK2 by TR-FRET assay; outline: as §1
Sequence of Mitogen-activated protein kinase 9 (P45984 whole entry): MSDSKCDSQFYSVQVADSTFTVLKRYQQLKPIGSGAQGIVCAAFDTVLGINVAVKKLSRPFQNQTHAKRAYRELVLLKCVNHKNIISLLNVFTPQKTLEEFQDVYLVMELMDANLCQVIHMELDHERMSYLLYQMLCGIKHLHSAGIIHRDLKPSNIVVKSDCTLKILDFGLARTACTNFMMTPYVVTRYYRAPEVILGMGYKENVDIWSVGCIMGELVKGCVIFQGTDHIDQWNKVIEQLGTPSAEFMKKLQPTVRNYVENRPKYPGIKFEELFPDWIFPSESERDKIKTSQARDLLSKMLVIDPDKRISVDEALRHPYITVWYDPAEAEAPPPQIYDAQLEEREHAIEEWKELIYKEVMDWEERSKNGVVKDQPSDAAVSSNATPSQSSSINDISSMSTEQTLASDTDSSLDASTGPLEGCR

[3] = Solubility of the compound; format: physicochemical
[4] = target: Mitogen-activated protein kinase 8 (Homo sapiens, UniProt P45983); experiment: Inhibition of JNK1 by TR-FRET assay; outline: as §1
Sequence of Mitogen-activated protein kinase 8 (P45983 whole entry): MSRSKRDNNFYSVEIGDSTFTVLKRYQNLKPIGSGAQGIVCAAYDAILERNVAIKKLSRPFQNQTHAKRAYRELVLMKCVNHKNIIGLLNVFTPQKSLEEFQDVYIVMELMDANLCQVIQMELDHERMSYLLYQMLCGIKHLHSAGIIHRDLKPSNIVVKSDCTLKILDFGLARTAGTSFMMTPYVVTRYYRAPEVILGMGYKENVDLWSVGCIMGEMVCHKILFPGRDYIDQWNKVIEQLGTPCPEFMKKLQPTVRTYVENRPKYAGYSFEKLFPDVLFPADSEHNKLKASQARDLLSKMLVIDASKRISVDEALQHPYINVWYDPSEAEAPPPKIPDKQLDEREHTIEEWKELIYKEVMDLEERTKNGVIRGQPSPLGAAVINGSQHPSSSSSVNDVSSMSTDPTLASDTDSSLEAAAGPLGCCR

[5] = Oxidative metabolic stability in human liver microsomes assessed as compound remaining after 30 mins; format: ADME, Microsome; conditions: read-out: Stability
Outline: (§2)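 Liver microsomes, mouse or human, were incubated with the compound for 30 min under oxidative conditions. The read-out is the percent of parent compound remaining.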

[6] = Oxidative metabolic stability in mouse liver microsomes assessed as compound remaining after 30 mins; format: ADME, Microsome; conditions: read-out: Stability; outline: as §2
[7] = Apparent permeability from apical to basolateral side in MDCK2 cells at 5 uM after 120 mins; format: ADME, cell-based, Canis lupus familiaris, MDCK-II; conditions: dog, MDCK

Sequence of Mitogen-activated protein kinase 10 (P53779 whole entry): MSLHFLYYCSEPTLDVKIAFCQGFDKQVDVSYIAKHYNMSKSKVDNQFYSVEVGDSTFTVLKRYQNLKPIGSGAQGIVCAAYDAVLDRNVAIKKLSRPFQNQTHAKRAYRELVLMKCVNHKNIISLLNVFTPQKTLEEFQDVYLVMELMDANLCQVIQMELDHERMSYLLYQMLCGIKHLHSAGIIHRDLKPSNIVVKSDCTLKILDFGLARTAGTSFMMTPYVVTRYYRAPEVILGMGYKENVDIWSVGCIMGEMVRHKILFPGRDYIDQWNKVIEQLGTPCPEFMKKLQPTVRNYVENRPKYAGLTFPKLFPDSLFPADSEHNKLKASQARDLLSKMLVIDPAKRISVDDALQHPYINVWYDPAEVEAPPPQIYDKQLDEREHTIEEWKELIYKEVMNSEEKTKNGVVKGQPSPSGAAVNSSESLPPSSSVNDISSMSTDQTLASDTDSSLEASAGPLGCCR

SMILES	IC50 [1] [µM]	IC50 [2] [µM]	solubility [3] [µM]	IC50 [4] [µM]	remaining at 0.5 h [5] [%]	remaining at 0.5 h [6] [%]	Papp A→B at 2 h, 5 µM [7] [×10⁻⁶ cm/s]
c1ccc2cc(-n3nccc3-c3ccncc3)ccc2c1	1.23	4.88		> 50	58	11	
c1ccc2cc(-n3ccnc3-c3ccncc3)ccc2c1	1.91	6.39		> 50	18	0	
Clc1nnn(-c2ccncc2)c1-c1ccc2ccccc2c1	12.6	37.9		> 50	5	0	
S=c1[nH]nc(-c2ccnc(NCC3CC3)c2)n1-c1ccc2ccccc2c1	0.945	2.25	35 (≈ 13.1 µg/mL)	> 50			
Clc1nnc(-c2ccncc2)n1-c1ccc2ccccc2c1	30.4	> 50	78 (≈ 23.9 µg/mL)	> 50			
Cc1cc(-c2n[nH]c(=S)n2-c2ccc3ccccc3c2)ccn1	14.8	15.3	100 (≈ 31.8 µg/mL)	> 50			
c1ccc2cc(-n3nncc3-c3ccncc3)ccc2c1	2.67	9.14		> 50			

The remaining lines, values ahead:

IC50 [1] [µM]	IC50 [2] [µM]	solubility [3] [µM]	IC50 [4] [µM]	remaining at 0.5 h [5] [%]	remaining at 0.5 h [6] [%]	Papp A→B at 2 h, 5 µM [7] [×10⁻⁶ cm/s]	SMILES
> 50	> 50	100 (≈ 31.9 µg/mL)	> 50				Cc1cc(-c2n[nH]c(=S)n2-c2cnc3ccccc3c2)ccn1
0.364	1.22		6.85	44	2	15.2	c1ccc2cc(-c3[nH]nnc3-c3ccncc3)ccc2c1
27.4	34.6	35 (≈ 11.3 µg/mL)	> 50				Fc1cnccc1-c1n[nH]c(=S)n1-c1ccc2ccccc2c1
0.0522	0.0665	5 (≈ 2.01 µg/mL)	> 50				S=c1[nH]nc(-c2ccnc(NC3CCCCC3)c2)n1-c1ccc2ccccc2c1
18.3	46.2	100 (≈ 28.6 µg/mL)	> 50				Cc1nnc(-c2ccncc2)n1-c1ccc2ccccc2c1
4.13	18.1		> 50	29	0		c1ccc2cc(-c3ncncc3-c3ccncc3)ccc2c1
31.8	> 50	15 (≈ 4.58 µg/mL)	> 50				S=c1[nH]nc(-c2ccncc2)n1-c1ccc2ncccc2c1
